# Reference: ChEMBL document CHEMBL1255303, “In vitro and in vivo antifungal activities of T-2307, a novel arylamidine” (2008)
# Legend:
# Format in all cases: functional
# [1] = system: Candida albicans; experiment: Antifungal activity against Candida albicans ATCC 10261 after 48 hrs by broth microdilution method; conditions: ATCC 10261, 48 h
# Procedure, shortened: (§1)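 CLSI M27-A2 (yeasts) / M38-A (moulds) broth microdilution in RPMI 1640 buffered to pH 7.0 with 0.165 M MOPS. Malassezia furfur got the same medium supplemented with glucose, bile salts, glycerol, glycerol monostearate and Tween 20. Final inoculum 0.65 × 10^3–2.5 × 10^3 CFU/ml for yeasts and 0.87 × 10^4–3.8 × 10^4 CFU/ml for filamentous fungi. Incubation at 35°C except M. racemosus and F. solani, which were held at 30°C.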
# [2] = system: Candida albicans; experiment: Antifungal activity against Candida albicans ATCC 90028 after 48 hrs by broth microdilution method; conditions: ATCC 90028, 48 h; procedure, shortened: as §1
# [3] = system: Candida albicans; experiment: Antifungal activity against Candida albicans TIMM 1623 after 48 hrs by broth microdilution method; conditions: TIMM 1623, 48 h; procedure, shortened: as §1
# [4] = system: Candida dubliniensis; experiment: Antifungal activity against Candida dubliniensis ATCC MYA-577 after 48 hrs by broth microdilution method; conditions: ATCC MYA-577, 48 h; procedure, shortened: as §1
# [5] = system: Pichia kudriavzevii; experiment: Antifungal activity against Candida krusei IFO 0584 after 48 hrs by broth microdilution method; conditions: IFO 0584, 48 h; procedure, shortened: as §1
# [6] = system: Candida tropicalis; experiment: Antifungal activity against Candida tropicalis IFO 1400 after 48 hrs by broth microdilution method; conditions: IFO 1400, 48 h; procedure, shortened: as §1
# [7] = system: Cryptococcus neoformans; experiment: Antifungal activity against Cryptococcus neoformans TIMM 0354 after 72 hrs by broth microdilution method; conditions: TIMM 0354, 72 h
# Procedure, shortened: (§2)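 CLSI M27-A2 (yeasts) or M38-A (A. fumigatus) broth microdilution in RPMI 1640 buffered to pH 7.0 with 0.165 M MOPS. Final inocula were 0.65–2.5 × 10^3 CFU/ml for yeasts and 0.87–3.8 × 10^4 CFU/ml for filamentous fungi. Incubation was at 35°C for about 48 h (72 h for C. neoformans). MIC was the lowest concentration giving a prominent (~50%) turbidity drop versus growth control; amphotericin B required complete inhibition.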
# [8] = system: Malassezia furfur; experiment: Antifungal activity against Malassezia furfur NBRC 0656 after 48 hrs by broth microdilution method; conditions: NBRC 0656, 48 h; procedure, shortened: as §1
# [9] = system: Saccharomyces cerevisiae; experiment: Antifungal activity against Saccharomyces cerevisiae ATCC 24657 after 48 hrs by broth microdilution method; conditions: ATCC 24657, 48 h; procedure, shortened: as §1
# [10] = system: Trichosporon asahii; experiment: Antifungal activity against Trichosporon asahii JCM 2466 after 48 hrs by broth microdilution method; conditions: JCM 2466, 48 h; procedure, shortened: as §1
# [11] = system: Aspergillus fumigatus; experiment: Antifungal activity against Aspergillus fumigatus ATCC 16424 after 48 hrs by broth microdilution method; conditions: ATCC 16424, 48 h; procedure, shortened: as §2
# [12] = system: Aspergillus fumigatus; experiment: Antifungal activity against Aspergillus fumigatus IFM 49895 after 48 hrs by broth microdilution method; conditions: IFM 49895, 48 h; procedure, shortened: as §1
# [13] = system: Aspergillus fumigatus; experiment: Antifungal activity against Aspergillus fumigatus TIMM 0063 after 48 hrs by broth microdilution method; conditions: TIMM 0063, 48 h; procedure, shortened: as §1
# [14] = system: Aspergillus nidulans; experiment: Antifungal activity against Aspergillus nidulans NBRC 33017 after 48 hrs by broth microdilution method; conditions: NBRC 33017, 48 h; procedure, shortened: as §1
# [15] = system: Aspergillus niger; experiment: Antifungal activity against Aspergillus niger NBRC 33023 after 48 hrs by broth microdilution method; conditions: NBRC 33023, 48 h; procedure, shortened: as §1
# [16] = system: Lichtheimia corymbifera; experiment: Antifungal activity against Absidia corymbifera NBRC 4009 after 24 hrs by broth microdilution method; conditions: NBRC 4009, 24 h; procedure, shortened: as §1
# [17] = system: Mucor racemosus; experiment: Antifungal activity against Mucor racemosus NBRC5403 after 24 hrs by broth microdilution method; conditions: NBRC5403, 24 h
# [18] = system: Candida albicans; experiment: Antifungal activity against Candida albicans ATCC 96901 after 47 hrs by broth microdilution method; conditions: ATCC 96901, 47 h
# Procedure, shortened: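 Fluconazole-resistant or susceptible-dose-dependent ATCC C. albicans strains were tested by CLSI M27-A2 broth microdilution in RPMI 1640–0.165 M MOPS, pH 7.0, with a final inoculum of 1.1–1.5 × 10^3 CFU/ml at 35°C for about 47 h. MIC was the lowest concentration with a prominent (~50%) turbidity decrease relative to growth control; amphotericin B was read at complete inhibition.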
# [19] = system: Candida albicans; experiment: Antifungal activity against Candida albicans clinical isolates after 48 hrs by broth microdilution method
# Procedure, shortened: (§3)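 Clinical isolates from Japanese hospitals or culture collections were tested by broth microdilution in RPMI 1640-MOPS. Inoculum was 0.57 × 10^3–2.5 × 10^3 CFU/ml for yeasts and 0.4 × 10^4–3.3 × 10^4 CFU/ml for filamentous fungi. Incubation was at 35°C for about 48 h, or 72 h where footnoted. Results were summarised as MIC range, MIC50 and MIC90.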
# [20] = system: Meyerozyma guilliermondii; experiment: Antifungal activity against Candida guilliermondii clinical isolates after 48 hrs by broth microdilution method; procedure, shortened: as §3
# [21] = system: Candida parapsilosis; experiment: Antifungal activity against Candida parapsilosis clinical isolates after 48 hrs by broth microdilution method; conditions: Lodderomyces parapsilosis
# Procedure, shortened: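 Japanese hospital Candida isolates were tested by CLSI M27-A2 broth microdilution in RPMI 1640–MOPS, pH 7.0, with inocula of 0.57–2.5 × 10^3 CFU/ml at 35°C for about 48 h. Inocula came from 24-h potato dextrose agar cultures. MIC was the lowest concentration with about 50% turbidity reduction versus growth control (complete inhibition for amphotericin B). Range, MIC50 and MIC90 were reported.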
# [22] = system: Aspergillus fumigatus; experiment: Antifungal activity against Aspergillus fumigatus clinical isolates after 48 hrs by broth microdilution method; procedure, shortened: as §3
structure (smiles),measurement,setting,value
C[C@@H](c1ncncc1F)[C@](O)(Cn1cncn1)c1ccc(F)cc1F [VORICONAZOLE],MFC,[1],> 64 µg/mL
same,MIC,[1],0.0039 µg/mL
same,MFC,[2],> 64 µg/mL
same,MIC,[2],0.0039 µg/mL
same,MFC,[3],> 64 µg/mL
same,MIC,[3],0.0039 µg/mL
same,MFC,[4],> 64 µg/mL
same,MIC,[4],0.0078 µg/mL
same,MFC,[5],2 µg/mL
same,MIC,[5],0.125 µg/mL
same,MFC,[6],> 64 µg/mL
same,MIC,[6],0.0625 µg/mL
same,MFC,[7],> 64 µg/mL
same,MIC,[7],0.0313 µg/mL
same,MFC,[8],> 64 µg/mL
same,MIC,[8],0.0625 µg/mL
same,MFC,[9],> 64 µg/mL
same,MIC,[9],0.125 µg/mL
same,MFC,[10],> 64 µg/mL
same,MIC,[10],0.0625 µg/mL
same,MFC,[11],32 µg/mL
same,MIC,[11],0.25 µg/mL
same,MFC,[12],8 µg/mL
same,MIC,[12],2 µg/mL
same,MFC,[13],1 µg/mL
same,MIC,[13],1 µg/mL
same,MFC,[14],0.25 µg/mL
same,MIC,[14],0.125 µg/mL
same,MFC,[15],16 µg/mL
same,MIC,[15],0.5 µg/mL
same,MFC,[16],> 64 µg/mL
same,MIC,[16],32 µg/mL
same,MFC,[17],> 64 µg/mL
same,MIC,[17],> 64 µg/mL
same,MIC,[18],0.5 µg/mL
same,MIC,[19],0.0039 µg/mL
same,MIC50,[19],0.0039 µg/mL
same,MIC90,[19],0.0078 µg/mL
same,MIC50,[20],0.0625 µg/mL
same,MIC90,[20],0.125 µg/mL
same,MIC50,[21],0.0156 µg/mL
same,MIC90,[21],0.0313 µg/mL
same,MIC50,[22],1 µg/mL
same,MIC90,[22],1 µg/mL
